Measured values taken from paper PMC3065020 (Journal of nuclear medicine : official publication, Society …, 2009).
Each block holds one compound with its values, some of them ahead of it.

Legend:
[1] = molecular target: T1, Aβ aggregates in postmortem AD brain homogenates (Homo sapiens, UniProt P05067); type: binding
[2] = molecular target: T1, Aβ aggregates in postmortem AD brain homogenates; experiment: Saturation binding of ^18F-AV-45 in postmortem AD brain homogenates
Method in brief: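 Gray matter from frozen AD brains was homogenized in PBS, diluted to 50–100 mg/mL and stored at −80°C. Saturation binding was run on 4 different AD brain homogenates. Binding was analysed by Scatchard plot with nonlinear regression, and Bmax was expressed as fmol/mg protein.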

[3] = Small-animal PET of monkey brain; type: in vivo, rhesus monkey
Method in brief: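 A young adult female rhesus monkey (6.65 kg) was intubated and kept under isoflurane, with a hindlimb venous catheter. After a transmission scan, it received 173.9 MBq (4.7 mCi; 71,262 MBq/mmol) of radiotracer in 3 mL of 95% saline/5% ethanol as a 1-min bolus. Emission data were collected for 90 min, corrected for attenuation and scatter, and reconstructed by 3D MAP. Manual volumetric ROIs (striatum, thalamus, cortex, white matter), drawn on the summed 60–90-min image, gave time–activity curves.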

[4] = In vivo metabolism in mice
Method in brief: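 Healthy mice received 370–555 MBq (10–15 mCi) of radiotracer by tail vein and were killed at 2, 10, 30 or 60 min. Plasma was separated by centrifugation (3,000 rpm, 2 min) and mixed with an equal volume of acetonitrile. After spinning at 5,000 rpm for 5 min, the supernatant was run on C18 HPLC (0.1% TFA water/acetonitrile gradient, 1 mL/min) with radioactivity detection. Metabolites were identified by LC/MS.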

[5] = molecular target: Aβ plaques in AD brain sections (Homo sapiens, UniProt P05067); experiment: In vitro autoradiography of postmortem human brain sections; type: binding; conditions: tracer 0.3 nM, 1 h
Method in brief: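 Frozen brains from AD and control subjects were cut into 20-µm sections. Sections were incubated for 1 h with 0.3 nM radiotracer in 40% ethanol. They were then washed twice for 2 min in saturated Li2CO3 in 40% ethanol, once for 2 min in 40% ethanol, and rinsed in water for 30 s. Dried sections were exposed to film for 12–18 h, and the images were digitized.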

[6] = In vivo biodistribution; set-up: species or system mouse; conditions: for Brain concentration at 2 min / Brain concentration at 60 min: intravenous; for Brain uptake at 2 min after injection / Brain uptake at 60 min after injection: intravenous tracer dose of the metabolite
Method in brief: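 CD-1 mice (20–26 g, male and female) received 370 kBq (10 µCi) of radiotracer in 10% ethanol/90% saline with 0.5% ascorbic acid by tail vein. Mice were killed by cardiac puncture under isoflurane at 2, 60, 120 and 180 min, with 3 animals per time point. Organs were weighed and γ-counted, and percentage dose was calculated against diluted aliquots of the injectate. Separately prepared labelled metabolites were also tested in healthy mice.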

[7] = molecular target: T1, Aβ aggregates in postmortem AD brain homogenates; experiment: Competitive binding assay against ^18F-AV-45 in postmortem AD brain homogenates; conditions: read-out: Inhibition constant (Ki) against binding of ^18F-AV-45 to Aβ aggregates, radioligand ^18F-AV-45, 2 h at 37°C

T1 sequence (P05067 672-713 limits assumed): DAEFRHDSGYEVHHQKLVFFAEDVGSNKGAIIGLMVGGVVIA
Aβ plaques in AD brain sections, sequence (P05067 672-713 limits assumed): as above

Metabolite share in plasma ([4]; mouse plasma, 30 min after intravenous injection of ^18F-AV-45): about 48%
Brain uptake at 2 min after injection ([6]; healthy mice): 4.5 %ID/g
Brain uptake at 60 min after injection ([6]; healthy mice): 1.8 %ID/g
Structure (SMILES): Nc1ccc(C=Cc2ccc(OCCOCCOCCF)nc2)cc1 [^18F-AV-160]

Ki [7]: 398 ± 45 nM
Structure (SMILES): CC(=O)N(C)c1ccc(/C=C/c2ccc(OCCOCCOCCF)nc2)cc1 [^18F-AV-267]

Brain uptake at 2 min after injection ([6]; healthy mice): 3.3 %ID/g
Brain uptake at 60 min after injection ([6]; healthy mice): 1.8 %ID/g
Structure (SMILES): CC(=O)N(C)c1ccc(/C=C/c2ccc(OCCOCCOCC[18F])nc2)cc1 [^18F-AV-267]

Second part, the compound before the results:

Structure (SMILES): CNc1ccc(/C=C/c2ccc(OCCOCCOCCF)nc2)cc1 [^18F-AV-45, (E)-4-(2-(6-(2-(2-(2-^18F-fluoroethoxy)ethoxy)ethoxy)pyridin-3-yl)vinyl)-N-methyl benzenamine]
Kd ([1]; read-out: Kd = Koff/Kon, derived from kinetic measurement): 1.31 nM

Structure (SMILES): CNc1ccc(/C=C/c2ccc(OCCOCCOCC[18F])nc2)cc1 [^18F-AV-45, (E)-4-(2-(6-(2-(2-(2-^18F-fluoroethoxy)ethoxy)ethoxy)pyridin-3-yl)vinyl)-N-methyl benzenamine]
Bmax (saturation binding), average ([2]; average of 4 different AD brain homogenates): 8,811 ± 1,643 fmol/mg protein
Bmax (saturation binding), representative example ([2]; representative AD brain homogenate, Figure 2): 7,215 fmol/mg of protein
Specific binding or retention in healthy monkey brain ([3]; healthy rhesus monkey, no Aβ plaques): did not display any specific binding or prolonged retention in the brain
Time of peak activity in cortex ([3]; rhesus monkey, intravenous 173.9 MBq): 7 min
Injected dose localized in the brain at the peak ([3]; rhesus monkey, intravenous 173.9 MBq, estimated): about 4.4 % of the injected dose
Biologic T1/2 in mouse plasma ([4]; intravenous, estimated): less than 30 min
Parent remaining in plasma ([4]; mouse plasma, 30 min after intravenous injection): 30%
Koff ([1]; dissociation from Aβ aggregates, AD brain homogenates): 0.00075 ± 0.0001 s⁻¹
Labeling of AD brain sections containing Aβ plaques (autoradiogram) ([5]; AD brain sections): highly dense labeling
Labeling of brain sections of control subjects (autoradiogram) ([5]; control subject brain sections): no specific labeling
Brain concentration at 2 min ([6]; female healthy mice, 2 min after administration (peak)): 6.23 %ID/g
Brain concentration at 60 min ([6]; female healthy mice): 1.84 %ID/g
Initial brain uptake of parent relative to either of its metabolites ([6]; healthy mice, initial uptake): 1.5 fold
Brain concentration at 2 min ([6]; male healthy mice, 2 min after administration): 7.33 %ID/g
Brain concentration at 60 min ([6]; male healthy mice): 1.88 %ID/g
